Laboratory results from ChEMBL document CHEMBL1129436, “Novel peptidyl alpha-keto amide inhibitors of calpains and other cysteine proteases” (J Med Chem, 1996).

Assays:
Cathepsin B [1] = molecular target: T1, Cathepsin B (Homo sapiens, UniProt P07858); assay: Inhibition of human cathepsin B
Outline: (§1)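 Bovine or human cathepsin B, assayed in 20 mM sodium acetate, pH 5.2, with 0.5 mM dithiothreitol and 2% DMSO. The two enzyme sources were used interchangeably. Ki was taken from Dixon plots, with triplicate assays plotted as 1/v versus inhibitor concentration.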

[2] = molecular target: T2, Calpain-1 catalytic subunit (Homo sapiens, UniProt P07384); assay: Inhibition of the cysteine protease human Calpain 1
T2 sequence (P07384 whole entry): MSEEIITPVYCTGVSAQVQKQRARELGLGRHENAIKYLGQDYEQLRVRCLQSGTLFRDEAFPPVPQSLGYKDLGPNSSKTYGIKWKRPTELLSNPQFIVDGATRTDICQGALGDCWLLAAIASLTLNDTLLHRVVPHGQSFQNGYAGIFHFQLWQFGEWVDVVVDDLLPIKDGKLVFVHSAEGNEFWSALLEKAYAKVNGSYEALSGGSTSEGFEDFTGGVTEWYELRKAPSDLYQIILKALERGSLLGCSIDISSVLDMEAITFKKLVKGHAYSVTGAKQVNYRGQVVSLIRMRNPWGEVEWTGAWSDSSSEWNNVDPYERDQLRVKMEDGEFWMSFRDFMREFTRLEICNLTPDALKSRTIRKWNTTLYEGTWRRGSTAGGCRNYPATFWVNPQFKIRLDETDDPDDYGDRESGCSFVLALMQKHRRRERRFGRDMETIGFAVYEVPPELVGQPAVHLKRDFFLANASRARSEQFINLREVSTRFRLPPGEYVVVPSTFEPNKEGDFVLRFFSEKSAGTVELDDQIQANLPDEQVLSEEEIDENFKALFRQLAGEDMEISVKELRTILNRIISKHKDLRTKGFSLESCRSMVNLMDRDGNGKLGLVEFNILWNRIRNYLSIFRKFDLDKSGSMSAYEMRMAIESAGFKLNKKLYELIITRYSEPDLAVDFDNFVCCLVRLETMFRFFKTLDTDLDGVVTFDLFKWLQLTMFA
Outline: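 Calpain assay in 25 mM Tris, pH 8.0, with 10 mM CaCl₂ and 5% DMSO. […] hydrolysis was read as initial velocity (t = 30-60 s) after a 30 s delay, at room temperature. Five or more inhibitor concentrations (not above 2 × K_obs) were used at two fixed substrate levels. Ki came from Dixon plots (1/v vs I) averaged over triplicates.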

Cathepsin B [3] = molecular target: Cathepsin B (Bos taurus, UniProt P07688); assay: Inhibition of bovine cathepsin B
Outline: as §1

Cathepsin B [4] = molecular target: T1, Cathepsin B; assay: Compound was evaluated for the inhibition of Cathepsin B
Outline: as §1

Cathepsin B [5] = molecular target: T1, Cathepsin B; assay: Compound was evaluated for the inhibition of Cathepsin B; Gives nonlinear dixon plots
Outline: as §1
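For IC in this document: measured as membrane permeability of platelets.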

CCC(NC(=O)C(CC(C)C)NC(=O)OCc1ccccc1)C(=O)C(=O)NCCCCCO (stereo not given)
IC (Rattus norvegicus): 54 µM | Ki (Cathepsin B [1]): 280 nM

CCCNC(=O)C(=O)C(Cc1ccccc1)NC(=O)C(CC(C)C)NC(=O)OCc1ccccc1 (stereo not given)
IC (Rattus norvegicus): 31 µM | Ki (Cathepsin B [1]): 3000 nM | Ki [2]: 350 nM

CCC(NC(=O)C(CC(C)C)NC(=O)C(c1ccccc1)c1ccccc1)C(=O)C(=O)NCC(O)c1ccccc1 (stereo not given)
IC (Rattus norvegicus): 180 µM | Ki [2]: 750 nM | Ki (Cathepsin B [3]): 170 nM

CCC(NC(=O)C(CC(C)C)NC(=O)OCc1ccccc1)C(=O)C(=O)NCCOCCO (stereo not given)
IC (Rattus norvegicus): 58 µM | Ki (Cathepsin B [1]): 2000 nM

CCC(NC(=O)C(CC(C)C)NC(=O)OCc1ccccc1)C(=O)C(=O)NCCc1ccccn1 (stereo not given)
IC (Rattus norvegicus): 70 µM | Ki [2]: 410 nM

CC(C)CC(NC(=O)OCc1ccccc1)C(=O)NC(Cc1ccccc1)C(=O)C(=O)NCCCN1CCOCC1 (stereo not given)
IC (Rattus norvegicus): 54 µM | Ki (Cathepsin B [1]): 13000 nM | Ki [2]: 120 nM

CCC(NC(=O)C(CC(C)C)NC(=O)OCc1ccccc1)C(=O)C(=O)NCc1ccncc1 (stereo not given)
IC (Rattus norvegicus): 54 µM | Ki (Cathepsin B [1]): 6400 nM | Ki [2]: 1100 nM

CCC(NC(=O)C(CC(C)C)NC(=O)OCc1ccccc1)C(=O)C(=O)NCCCc1ccccc1 (stereo not given)
IC (Rattus norvegicus): 100 µM | Ki (Cathepsin B [1]): 200 nM

CCC(NC(=O)C(CC(C)C)NC(=O)OCc1ccccc1)C(=O)C(=O)NCC1CCCO1 (stereo not given)
IC (Rattus norvegicus): 22 µM | Ki (Cathepsin B [1]): 4500 nM | Ki [2]: 330 nM

CCCNC(=O)C(=O)C(CC)NC(=O)C(CC(C)C)NC(=O)OCc1ccccc1 (stereo not given)
IC (Rattus norvegicus): 70 µM

CCC(NC(=O)C(CC(C)C)NC(=O)OCc1ccccc1)C(=O)C(=O)NCCO (stereo not given)
IC (Rattus norvegicus): 78 µM | Ki (Cathepsin B [1]): 4500 nM | Ki [2]: 800 nM

CCC(NC(=O)C(CC(C)C)NC(=O)OCc1ccccc1)C(=O)C(=O)NCCN1CCOCC1 (stereo not given)
IC (Rattus norvegicus): 23 µM | Ki (Cathepsin B [1]): 2500 nM | Ki [2]: 1000 nM

CCNC(=O)C(=O)C(Cc1ccccc1)NC(=O)C(CC(C)C)NC(=O)OCc1ccccc1 (stereo not given)
IC (Rattus norvegicus): 22 µM | Ki (Cathepsin B [1]): 6000 nM

CCC(NC(=O)C(CC(C)C)NC(=O)OCc1ccccc1)C(=O)C(=O)NCCCN1CCOCC1 (stereo not given)
IC (Rattus norvegicus): 45 µM | Ki (Cathepsin B [1]): 6900 nM | Ki [2]: 140 nM

CC(C)CC(NC(=O)C(c1ccccc1)c1ccccc1)C(=O)NC(Cc1ccccc1)C(=O)C(=O)NCc1ccccn1 (stereo not given)
IC (Rattus norvegicus): > 300 µM | Ki (Cathepsin B [1]): 2200 nM | Ki [2]: 1100 nM

CCC(NC(=O)C(CC(C)C)NC(=O)OCc1ccccc1)C(=O)C(=O)NCC(O)c1ccccc1 (stereo not given)
IC (Rattus norvegicus): 69 µM | Ki (Cathepsin B [1]): 370 nM | Ki [2]: 1100 nM

CCC(NC(=O)C(CC(C)C)NC(=O)C(c1ccccc1)c1ccccc1)C(=O)C(=O)NCc1ccccn1 (stereo not given)
IC (Rattus norvegicus): 88 µM

CCC(NC(=O)C(CC(C)C)NC(=O)OCc1ccccc1)C(=O)C(=O)NCCc1cccc(OC)c1 (stereo not given)
Ki (Cathepsin B [1]): 310 nM | Ki [2]: 110 nM

CCC(NC(=O)C(CC(C)C)NC(=O)OCc1ccccc1)C(=O)C(=O)NCCc1c[nH]c2ccccc12 (stereo not given)
IC (Rattus norvegicus): 180 µM | Ki [2]: 300 nM | Ki (Cathepsin B [3]): 31 nM

CCC(NC(=O)C(CC(C)C)NC(=O)OCc1ccccc1)C(=O)C(=O)NCc1ccccc1 (stereo not given)
IC (Rattus norvegicus): 30 µM | Ki (Cathepsin B [1]): 2000 nM

CCC(NC(=O)C(CC(C)C)NC(=O)OCc1ccccc1)C(=O)C(=O)NCc1cccnc1 (stereo not given)
IC (Rattus norvegicus): > 300 µM | Ki (Cathepsin B [1]): 1200 nM

CCC(NC(=O)C(CC(C)C)NC(=O)OCc1ccccc1)C(=O)C(=O)NCC1(C)CC(O)CC(C)(C)C1 (stereo not given)
IC (Rattus norvegicus): 103 µM | Ki (Cathepsin B [1]): 890 nM | Ki [2]: 420 nM

CCC(NC(=O)C(CC(C)C)NC(=O)OCc1ccccc1)C(=O)C(=O)NCCCN1CCc2ccccc2C1 (stereo not given)
Ki (Cathepsin B [1]): 8000 nM | Ki [2]: 310 nM

CC(C)CC(NC(=O)OCc1ccccc1)C(=O)NC(Cc1ccccc1)C(=O)C(=O)NCC(O)c1ccccc1 (stereo not given)
IC (Rattus norvegicus): 44 µM | Ki (Cathepsin B [1]): 2100 nM | Ki [2]: 1300 nM

CC(C)CC(NC(=O)OCc1ccccc1)C(=O)NC(Cc1ccccc1)C(=O)C(=O)NCCc1ccccc1 (stereo not given)
IC (Rattus norvegicus): 100 µM | Ki (Cathepsin B [4]): 9300 nM

CCC(NC(=O)C(CC(C)C)NC(=O)OCc1ccccc1)C(=O)C(=O)NCCc1ccccc1OC (stereo not given)
Ki (Cathepsin B [1]): 630 nM | Ki [2]: 130 nM

CCNC(=O)C(=O)C(CC)NC(=O)C(CC(C)C)NC(=O)OCc1ccccc1 (stereo not given)
IC (Rattus norvegicus): 100 µM | Ki (Cathepsin B [1]): 2400 nM

CCC(NC(=O)C(CC(C)C)NC(=O)OCc1ccccc1)C(=O)C(=O)NCc1nccc2ccccc12 (stereo not given)
Ki (Cathepsin B [1]): 300 nM | Ki [2]: 250 nM

CC(C)CC(NC(=O)OCc1ccccc1)C(=O)NC(Cc1ccccc1)C(=O)C(=O)NCc1ccccn1 (stereo not given)
Ki (Cathepsin B [1]): 800 nM | Ki [2]: 650 nM

CC(C)CC(NC(=O)OCc1ccccc1)C(=O)NC(Cc1ccccc1)C(=O)C(=O)NCc1ccc2ccccc2n1 (stereo not given)
Ki (Cathepsin B [1]): 340 nM | Ki [2]: 110 nM

CCC(NC(=O)C(CC(C)C)NC(=O)OCc1ccccc1)C(=O)C(=O)NCc1cc(OC)cc(OC)c1 (stereo not given)
IC (Rattus norvegicus): 30 µM | Ki (Cathepsin B [1]): 1800 nM | Ki [2]: 2300 nM

CCC(NC(=O)C(CC(C)C)NC(=O)OCc1ccccc1)C(=O)C(=O)NCCc1ccc(O)cc1 (stereo not given)
IC (Rattus norvegicus): 23 µM | Ki [2]: 380 nM | Ki (Cathepsin B [5]): Non linear Dixon plots

CCC(NC(=O)C(CC(C)C)NC(=O)OCc1ccccc1)C(=O)C(=O)NCCc1ccccc1 (stereo not given)
IC (Rattus norvegicus): 50 µM | Ki (Cathepsin B [1]): 1300 nM

CC(C)CC(NC(=O)OCc1ccccc1)C(=O)NC(Cc1ccccc1)C(=O)C(=O)NCc1ccccc1 (stereo not given)
IC (Rattus norvegicus): > 300 µM | Ki (Cathepsin B [4]): 4600 nM

CCCC(NC(=O)C(CC(C)C)NC(=O)OCc1ccccc1)C(=O)C(=O)NCCCN1CCOCC1 (stereo not given)
IC (Rattus norvegicus): 18 µM | Ki (Cathepsin B [1]): 4200 nM | Ki [2]: 250 nM

CCC(NC(=O)C(CC(C)C)NC(=O)OCc1ccccc1)C(=O)C(=O)NCc1ccccn1 (stereo not given)
IC (Rattus norvegicus): 110 µM | Ki (Cathepsin B [1]): 3000 nM | Ki [2]: 640 nM

CCC(NC(=O)C(CC(C)C)NC(=O)OCc1ccccc1)C(=O)C(=O)NCc1ccco1 (stereo not given)
IC (Rattus norvegicus): 58 µM | Ki (Cathepsin B [1]): 6000 nM | Ki [2]: 800 nM
